VIM-2 inh = blocks Pseudomonas aeruginosa VIM-2 metallo-beta-lactamase | purified VIM-2, nitrocefin hydrolysis, epi-absorbance fluorescence | inhibition, % at 5.6 µM | 0.89% of 290,000 active | AID 1527;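 active = inhibition above the mean of all tested compounds plus 3 SD, cutoff set per screening run, cut at about 7.5% in these data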;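 note: red hydrolysis product quenches plate fluorescence so inhibitors raise well fluorescence; 0% = enzyme with DMSO and 100% = DMSO without enzyme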
CR mimetic SO = yeast age-related superoxide inhibition as caloric restriction mimetic; S. cerevisiae aged cells, superoxide DHE fluorescence; hits give low values; superoxide response (% of plate mean), % at 10 µM; 0.18% of 330,000 active; AID 2690;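 active = superoxide response under a set limit, about three screen SD below normal, cut at about 65% in these data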;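 note: yeast aged for seven days with compound at 30 °C before DHE staining; 100% = average MFI of all compound-treated wells on the plate with controls excluded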
PHOSPHO1 inh = blocks human PHOSPHO1 phosphatase activity | Q8TCT1 | 1.1% of 290,000 active | inhibition, % at 13.3 µM | recombinant PHOSPHO1, absorbance phosphatase assay | AID 1565; in the data active = inhibition above about 60%
Target sequence (Q8TCT1 whole entry, looked up): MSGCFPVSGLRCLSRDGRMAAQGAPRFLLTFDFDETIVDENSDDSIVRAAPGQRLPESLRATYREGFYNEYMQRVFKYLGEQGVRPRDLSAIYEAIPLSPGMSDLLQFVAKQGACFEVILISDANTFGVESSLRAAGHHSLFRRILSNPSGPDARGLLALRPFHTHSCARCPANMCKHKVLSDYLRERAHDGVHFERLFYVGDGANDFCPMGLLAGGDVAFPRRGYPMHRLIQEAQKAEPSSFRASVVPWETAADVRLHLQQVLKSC
PvdQ acylase = P. aeruginosa PvdQ acylase inhibition; purified PvdQ acylase, fluorescence plate reader; inhibition, % at 10 µM; 0.063% of 340,000 active; AID 488965; in the data active = inhibition above about 30%, passing the limit was not always enough;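 note: 0% = vehicle neutral wells and 100% = reference inhibitor wells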
IMP-1 inh = inhibitors of Pseudomonas aeruginosa IMP-1 metallo-beta-lactamase; 0.45% of 290,000 active; AID 1556; inhibition, % at 5.6 µM; purified IMP-1, nitrocefin hydrolysis, epi-absorbance fluorescence;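 active = inhibition above the mean plus 3 SD of all compounds in the same screening run, cut at about 4.5% in these data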;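 note: 0% = IMP-1 with DMSO and 100% = DMSO wells lacking enzyme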
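Test system: recombinant IMP-1 enzyme, purified / Medium: HEPES buffer pH 7.1 with ZnSO4 and Brij 35 / Doses: single dose, 5.6 µM / Times: 25 °C, 15 min preincubation, 25 min reaction / Detection: Epi-absorbance via hydrolysed-nitrocefin quenching of white-plate fluorescence, 480/530 nm, EDTA stop / Evaluation: percent inhibition from optical density relative to buffer-blank wells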
* marks the source's active call; other numbers are inactive results; / = no result given. Rows were chosen to be rich in hits. Some 2.2% of all compounds tested hit in one or more screens of this group.

SMILES	VIM-2 inh	CR mimetic SO	PHOSPHO1 inh	PvdQ acylase	IMP-1 inh
COc1ccc(N2CCC(CNS(=O)(=O)c3cccc(C(F)(F)F)c3)C2)cc1 (configuration not stated)	-2	90	79*	-7	-2
CCCNC(=O)CN1C(=O)COc2ccc(S(=O)(=O)N3CC(C)CC(C)C3)cc21 (configuration not stated)	-2	86	74*	-12	-4
CCc1nnc(N2CCN(c3ncnc4c3oc3ccccc34)CC2)s1	12*	/	-14	-7	-1
CCOC(=O)N1CCN(C(=O)c2ccc3c(SCC(=O)O)c4c(nc3c2)CCCC4)CC1	-3	95	8	4	-6
O=C(N/N=C/c1c[nH]c2ccc(Br)cc12)c1ccn(Cc2ccc(Cl)cc2)n1	-2	87	62*	-17	-3
Cc1ccc(CC(=O)Nc2cccc(C)n2)cc1	0	90	45	5	-1
O=C(NCc1ccccc1C(F)(F)F)c1cccc2c1C(=O)c1ccc(N3CCCCC3)cc1S2(=O)=O	/	104	/	0	/
CCc1nnc(NC(=O)CSc2nnc(CNc3ccc(Cl)cc3)o2)s1	-5	95	62*	1	-3
Cc1cc(=O)oc2c(C)c(OC(C)C(=O)NCCCN3CCOCC3)ccc12 (configuration not stated)	-3	89	64*	-14	-3
Cc1nn(CCOc2ccccc2)c(=O)n1-c1ccccc1	-1	112	62*	-9	-2
CCCCOc1cccc(C(=O)N(Cc2ccccc2)C2CCS(=O)(=O)C2)c1 (configuration not stated)	1	113	8	-7	-2
O=C(O)/C(=C\c1ccc(F)cc1)c1ccc(-c2ccccc2)cc1	0	122	45	-9	0
N#Cc1ccc(C23OCCN2CCn2nc4ccccc4c23)cc1 (configuration not stated)	/	122	/	2	/
COc1ccc(N2C(=O)CC(Nc3ccc(C(=O)O)cc3)C2=O)cc1OC (configuration not stated)	-2	73	48	-12	-3
COc1cc(NC(=O)Nc2ccccc2OC)c(OC)cc1NC(=O)CN1CCCCC1	-1	104	-16	-9	4.7*
COc1cccc2[nH]c(C(=O)NCc3ccccc3)cc12	-1	94	14	4	-1
COc1ccc(Cl)cc1N(CC(=O)Nc1ccc2c(c1)OCO2)S(C)(=O)=O	-2	96	69*	-6	-3
O=C(Oc1ccc(Cl)c2cccnc12)C12CC3CC(CC(C3)C1)C2	-1	88	-14	-11	-3
O=C(O)/C(=C\c1ccccc1OC(F)F)c1ccc(-c2ccccc2)cc1	-2	108	28	-14	7.3*
O=C(NCCCN1CCN(Cc2ccccc2)CC1)C1CCN(S(=O)(=O)N2CCC3(CC2)OCCO3)CC1	-3	96	-17	-17	-2
O=S(=O)(c1ccc(Cl)c(NC(=S)N/N=C/c2ccc(O)cc2)c1)N1CCOCC1	3	103	0	-10	-4
O=C(O)CC(c1ccccc1)n1cccc1 (configuration not stated)	-1	101	87*	-25	-3
Cc1ccc(C(C(=O)NC2CCCCC2)N(C(=O)c2csnn2)C2CC2)cc1 (configuration not stated)	-3	91	19	-17	-2
COc1ccc(/C=N/NC(=O)C(N)=O)c(OC)c1OC	-2	84	19	0	8.4*
Cn1ncc2c(N3CCN(c4ccc(Cl)c(Cl)c4)CC3)ncnc21	-2	117	47	-4	-3
SMILES	VIM-2 inh	CR mimetic SO	PHOSPHO1 inh	PvdQ acylase	IMP-1 inh
CC(C)CC(=O)NC(=S)Nc1ccccc1C(=O)Nc1ccccc1	-5	88	19	-5	12*
O=C(Cc1ccc(Cl)cc1)NNC(=O)C1CC=CCC1C(=O)O (configuration not stated)	1	95	16	-3	0
CC1=C(C)NC(=S)SC1	0	92	73*	-14	-3
O=C1C(c2ccccc2)C2C=CC(C2)N1O (configuration not stated)	/	/	/	9	/
N#CC(c1ccc(Cl)cc1)c1ccc(Cl)nn1 (configuration not stated)	-3	100	10	80*	-3
C[C@H](Nc1ncnc2sc3c(c12)CCC3)C(=O)O	0	103	66*	-17	-2
CC(C)Oc1ccc(C(=O)Nc2ccc(N(C)C)cc2)cc1	-3	98	76*	-5	-5
CCN1CCc2c(sc(NC(=O)c3ccc(S(=O)(=O)N4CCCC4)cc3)c2C(=O)NC)C1	8.7*	96	38	-3	0
Cc1cc(=O)c2cc3nc(-c4cccnc4)oc3c(Br)c2o1	0	108	24	/	-2
CCCNc1nc2ccccc2n2c(C)nnc12	11*	78	/	0	-6
C/C(=N\NC(=O)OC(C)(C)C)c1ccc(-n2ccnc2)cc1	1	107	48	1	-1
CN(C)c1ccc(-c2nn3c(-c4ccccc4Cl)nnc3s2)cc1	-2	98	30	3	-2
CSc1nc(SCCO)c2sc3nc(-c4ccco4)c4c(c3c2n1)CC(C)(C)OC4	3	/	76*	-17	4
CCCCN1CNC(=S)N(c2cc(C)ccc2C)C1	-1	89	61*	-25	-2
Cc1ccc(C)c(OCC(=O)Nc2cccc(S(=O)(=O)NC3=NCCCCC3)c2)c1	-1	112	67*	10	-2
Cc1cccn2c(=O)c3cc(C(=O)NCC4CCCO4)c(=N)n(C4CCCC4)c3nc12 (configuration not stated)	11*	107	43	-47	-3
COc1ccc(C(=O)OCC(=O)NC2CC2)cc1F	/	95	/	10	/
Cc1cccc(-n2ncc3c2CCCC3NC(=O)CCN2CCCO2)c1C (configuration not stated)	-2	109	42	3	2
COc1ccc(-c2n[nH]c(=S)n2C2CCCCC2)cc1	7	103	100*	-5	-3
CC(=O)Nc1cc(N=Cc2ccc(O)cc2O)c(Cl)cc1Cl	-4	89	9	12	-2
COc1cc(CC(=O)OCC(=O)N(C)C2CCCCC2)cc(OC)c1OC	/	106	/	-5	/
C=CCN1C(=O)/C(=C2/C(=O)N(CC(=O)O)c3ccccc32)S/C1=N/c1nccs1	-2	/	23	/	3
O=C(c1ccc(Cl)c(S(=O)(=O)N2CCCCC2)c1)N1CCCC(C(F)(F)F)C1 (configuration not stated)	/	95	/	5	/
CCN(CC)C(=O)[C@H]1CC(CC(=O)NCCN2CCOCC2)C(=O)N2CCc3c([nH]c4ccccc34)[C@]12C (some centres not stated)	/	96	/	23	/
O=C(NCC(=O)N(c1ccccc1)C(C(=O)NC1CCCCC1)c1cccnc1)c1cccs1 (configuration not stated)	-2	82	63*	-4	-2
CC(Oc1ccc2c3c(c(=O)oc2c1)CCCC3)C(=O)NCc1ccccn1 (configuration not stated)	8.5*	106	42	7	1
COc1cccc(C(=O)OCC(=O)NCC2CCCO2)c1 (configuration not stated)	/	101	/	0	/
COc1ccccc1NC(=O)CN1CCCCCC1	1	89	14	-3	0

Assay outcomes as filed in PubChem.
